Laboratory results taken from ChEMBL document CHEMBL1151476, “Genetic and biochemical characterization of CAD-1, a chromosomally encoded new class A penicillinase from Carnobacterium divergens” (Antimicrob Agents Chemother, 2008).
≈ marks a conversion by molar mass, not a printed value. Calls of active or inactive are those of the source. No cut-off for these calls is given here.

Legend:
Carnobacterium divergens [1] = assay: Antimicrobial activity against Carnobacterium divergens BM4490 expressing beta-lactamase CAD1 at 3 McFarland inoculum size by E-test; format: functional, organism-based; conditions: 3 M
Carnobacterium divergens [2] = assay: Activity of Carnobacterium divergens BM4489 penicillinase Cad-1 assessed as initial rate of hydrolysis by spectrophotometer
Carnobacterium divergens [3] = assay: Antimicrobial activity against Carnobacterium divergens BM4490 expressing beta-lactamase CAD1 at 0.5 McFarland inoculum size by E-test; format: functional, organism-based
Carnobacterium divergens [4] = assay: Antimicrobial activity against Carnobacterium divergens BM4489 expressing beta-lactamase CAD1 at 3 McFarland inoculum size by E-test; format: functional
Escherichia coli [5] = assay: Antimicrobial activity against Escherichia coli BL21 (DE3) by E-test; format: functional
Summary of the method: (§1)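 MICs read by E-test strips on Mueller-Hinton agar.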

Carnobacterium divergens [6] = assay: Antimicrobial activity against Carnobacterium divergens BM4489 expressing beta-lactamase CAD1 at 0.5 McFarland inoculum size by E-test; format: functional
Carnobacterium divergens [7] = assay: Antimicrobial activity against Carnobacterium divergens CIP101029 at 3 McFarland inoculum size by E-test; format: functional
Escherichia coli [8] = assay: Antimicrobial activity against Escherichia coli BL21 (DE3) harboring pAT514 by E-test; format: functional; summary of the method: as §1
Carnobacterium divergens [9] = assay: Ratio of Kcat to Km of Carnobacterium divergens BM4489 penicillinase Cad-1
Carnobacterium divergens [10] = assay: Antimicrobial activity against Carnobacterium divergens CIP101029 at 0.5 McFarland inoculum size by E-test; format: functional
[11] = Inhibition of Carnobacterium divergens BM4489 penicillinase Cad-1
Summary of the method: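 CAD-1 carried a C-terminal His6 tag and was expressed in E. coli BL21-CodonPlus(DE3)-RIPL from pAT514. It was purified by Ni affinity and Superdex 75 gel filtration. Enzyme was preincubated with varied inhibitor for 30 min at 25°C in 100 mM sodium phosphate pH 7.0, then 100 µM nitrocefin was added. Initial hydrolysis rates were followed spectrophotometrically. IC50 is the inhibitor concentration halving the rate.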

Carnobacterium divergens [12] = assay: Activity of Carnobacterium divergens BM4489 penicillinase Cad-1 at 1 uM enzyme concentration assessed as initial rate of hydrolysis by spectrophotometer
[13] = Ratio of IC50 for beta-lactamase TEM-1 over IC50 for Carnobacterium divergens BM4489 penicillinase Cad-1
Carnobacterium divergens [14] = assay: Ratio of Kcat to Km of Carnobacterium divergens BM4489 penicillinase Cad-1 relative to benzyl-penicillin

Structure (SMILES)	MIC (Carnobacterium divergens [1])	Km (Carnobacterium divergens [2])	kcat (Carnobacterium divergens [2])	MIC (Carnobacterium divergens [3])	MIC (Carnobacterium divergens [4])	MIC (Escherichia coli [5])	MIC (Carnobacterium divergens [6])	MIC (Carnobacterium divergens [7])	MIC (Escherichia coli [8])	kcat/Km (Carnobacterium divergens [9])	MIC (Carnobacterium divergens [10])	IC50 [11]	Activity (Carnobacterium divergens [12])	Ratio IC50 [13]	kcat/Km (Carnobacterium divergens [14])
CC1(C)S[C@@H]2[C@H](NC(=O)Cc3ccccc3)C(=O)N2[C@H]1C(=O)O [PENICILLIN G]	Active	27 µM	178 s⁻¹	Active	96 µg/mL (≈ 287 µM)	4 µg/mL (≈ 12 µM)	12 µg/mL (≈ 35.9 µM)	6 µg/mL (≈ 17.9 µM)	> 256 µg/mL	6.6e+06 M⁻¹ s⁻¹	3 µg/mL (≈ 8.97 µM)				
C[C@]1(Cn2ccnn2)[C@H](C(=O)O)N2C(=O)C[C@H]2S1(=O)=O [TAZOBACTAM]												0.27 µM			
CO/N=C(\C(=O)N[C@@H]1C(=O)N2C(C(=O)O)=C(COC(C)=O)CS[C@H]12)c1csc(N)n1 [CEFOTAXIME]	Active			Active	> 256 µg/mL	< 0.016 µg/mL	> 256 µg/mL	> 256 µg/mL			> 256 µg/mL		inactive		
O=C(O)[C@H]1/C(=C/CO)O[C@@H]2CC(=O)N21 [CLAVULANIC ACID]												4.7 µM		60	
O=C(Cc1cccs1)N[C@@H]1C(=O)N2C(C(=O)[O-])=C(C[n+]3ccccc3)CS[C@H]12		26 µM	0.56 s⁻¹							22000 M⁻¹ s⁻¹					0.3
CO/N=C(\C(=O)N[C@@H]1C(=O)N2C(C(=O)O)=C(COC(N)=O)CS[C@H]12)c1ccco1													inactive		
CC(C)(O/N=C(\C(=O)N[C@@H]1C(=O)N2C(C(=O)[O-])=C(C[n+]3ccccc3)CS[C@H]12)c1csc(N)n1)C(=O)O [CEFTAZIDIME]	Active			Active	> 256 µg/mL	0.064 µg/mL (≈ 0.117 µM)	> 256 µg/mL	> 256 µg/mL	0.047 µg/mL (≈ 0.086 µM)		> 256 µg/mL		inactive		
Cc1onc(-c2ccccc2)c1C(=O)N[C@@H]1C(=O)N2[C@@H]1SC(C)(C)[C@@H]2C(=O)O [OXACILLIN]	Active	21 µM	62 s⁻¹	Active	24 µg/mL (≈ 59.8 µM)		24 µg/mL (≈ 59.8 µM)	24 µg/mL (≈ 59.8 µM)		2.95e+06 M⁻¹ s⁻¹	16 µg/mL (≈ 39.9 µM)				45
CC1(C)S[C@@H]2[C@H](NC(=O)C(C(=O)O)c3ccccc3)C(=O)N2[C@H]1C(=O)O (some centres undefined)		245 µM	6 s⁻¹							24000 M⁻¹ s⁻¹					0.4
CC1(C)S[C@@H]2[C@H](NC(=O)[C@H](N)c3ccccc3)C(=O)N2[C@H]1C(=O)O [AMPICILLIN]	Active	48 µM	153 s⁻¹	Active	24 µg/mL (≈ 68.7 µM)	0.75 µg/mL (≈ 2.15 µM)	3 µg/mL (≈ 8.59 µM)	2 µg/mL (≈ 5.72 µM)	> 256 µg/mL	3.19e+06 M⁻¹ s⁻¹	1.5 µg/mL (≈ 4.29 µM)				48
CO[C@@]1(NC(=O)Cc2cccs2)C(=O)N2C(C(=O)O)=C(COC(N)=O)CS[C@@H]21													inactive		
C[C@H]1[C@H](NC(=O)/C(=N\OC(C)(C)C(=O)O)c2csc(N)n2)C(=O)N1S(=O)(=O)O [AZTREONAM]	Active			Active	> 256 µg/mL	< 0.016 µg/mL	> 256 µg/mL	> 256 µg/mL	< 0.016 µg/mL		> 256 µg/mL		Active		
CO/N=C(\C(=O)N[C@@H]1C(=O)N2C(C(=O)[O-])=C(C[N+]3(C)CCCC3)CS[C@H]12)c1csc(N)n1													inactive		
CC1(C)S[C@@H]2[C@H](NC(=O)[C@H](N)c3ccc(O)cc3)C(=O)N2[C@H]1C(=O)O [AMOXICILLIN]	Active			Active	16 µg/mL (≈ 43.8 µM)	1.5 µg/mL (≈ 4.1 µM)	4 µg/mL (≈ 10.9 µM)	2 µg/mL (≈ 5.47 µM)	> 256 µg/mL		0.75 µg/mL (≈ 2.05 µM)				
C[C@@H](O)[C@H]1C(=O)N2C(C(=O)O)=C(SCCNC=N)C[C@H]12 [IMIPENEM ANHYDROUS]	Active			Active	0.19 µg/mL (≈ 0.635 µM)	0.25 µg/mL (≈ 0.835 µM)	0.19 µg/mL (≈ 0.635 µM)	0.19 µg/mL (≈ 0.635 µM)	0.19 µg/mL (≈ 0.635 µM)		0.19 µg/mL (≈ 0.635 µM)				
CCN1CCN(C(=O)N[C@@H](C(=O)N[C@@H]2C(=O)N3[C@@H]2SC(C)(C)[C@@H]3C(=O)O)c2ccccc2)C(=O)C1=O [PIPERACILLIN]	Active	70 µM	64 s⁻¹	Active	128 µg/mL (≈ 247 µM)	0.38 µg/mL (≈ 0.734 µM)	64 µg/mL (≈ 124 µM)	32 µg/mL (≈ 61.8 µM)	> 256 µg/mL	914000 M⁻¹ s⁻¹	12 µg/mL (≈ 23.2 µM)				14
CC1(C)[C@H](C(=O)O)N2C(=O)C[C@H]2S1(=O)=O [SULBACTAM]												43.5 µM			
CC1(C)S[C@@H]2[C@H](NC(=O)[C@H](C(=O)O)c3ccsc3)C(=O)N2[C@H]1C(=O)O [TICARCILLIN]	Active	106 µM	35 s⁻¹	Active	128 µg/mL (≈ 333 µM)	0.75 µg/mL (≈ 1.95 µM)	32 µg/mL (≈ 83.2 µM)	24 µg/mL (≈ 62.4 µM)	> 256 µg/mL	330000 M⁻¹ s⁻¹	24 µg/mL (≈ 62.4 µM)				5
